Diaphorase act = compounds boosting diaphorase resazurin reduction – biochemical, uHTS, resorufin fluorescence, counter-screen for diaphorase-coupled primary assays, primary screen | Diaphorase/resazurin coupled assay, 16 min; hits give high values; 1 = vehicle wells, 0 = NADH-free wells | activation factor at 20 µM | 190,000 compounds, 0.005% hits | AID 1229, 2008;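 active = diaphorase activity raised at least twofold by the compound at 20 µM; inactive = activation factor below 2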
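Material: Purified diaphorase enzyme from Clostridium kluyveri | Buffer or medium: 50 mM HEPES pH 7.4 with 4.542 mM MgCl2, 0.005% Tween 20 | Times: 16 min enzyme reaction, ambient temperature | Signal: Red resorufin fluorescence at 544/590 nm excitation/emission | Measure: Increased resorufin signal from activators or reducing compounds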
L major viab = Leishmania major promastigote growth inhibition, primary screen; inhibition, % at 10 µM; 200,000 compounds, 9% hits; Leishmania major promastigotes, resazurin fluorescence viability;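 note: promastigotes grown with compound for 44 hours at 28 °C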
DTT redox prof = compounds producing H2O2 with reducing agent – biochemical, NIH compound library profiling, artefact control for MLSCN library redox annotation, primary screen; DTT-dependent redox cycling H2O2, phenol red/HRP absorbance; 100% = 100 µM peroxide control, 0% = buffer; activation, % at 10 µM; 200,000 compounds, 0.03% hits; AID 878, 2007;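 active = activation of at least 50% relative to the plate's high and low controls in the primary single-dose screen; inactive = activation below 50%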;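 note: compound incubated with DTT at 0.8 mM final as the reducing agent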
Diaph inh CS = diaphorase inhibitors and chemical oxidizers, primary screen, counter-screen for diaphorase-coupled primary assays, biochemical, uHTS, resorufin fluorescence. diaphorase resazurin-to-resorufin fluorescence, NADH, 16 min; bacterial (C. kluyveri) enzyme, not human. inhibition, % at 20 µM. 190,000 compounds, 0.69% hits;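 active = primary screen inhibition at 20 µM above a set limit, cut at about 50% in these data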;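 note: plate controls were DMSO with full reaction for no effect and wells lacking NADH for full effect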
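Benchmarks: positive control wells lacking NADH, neutral wells with DMSO only. System: bacterial diaphorase enzyme (C. kluyveri). Input: 0.14 U/mL diaphorase, enzyme working solution. Detection: resorufin fluorescence, excitation 544 nm, emission 590 nm. Times: 16-min room-temperature incubation before reading.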
PfGluPho inh = PfG6PD enzyme inhibitors, primary screen, biochemical, fluorescence intensity, uHTS. glucose-6-phosphate dehydrogenase-6-phosphogluconolactonase (Plasmodium falciparum 3D7). PfGluPho enzyme, NADPH resazurin-diaphorase fluorescence. inhibition, % at 20 µM. 350,000 compounds, 0.78% hits;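 active = inhibition reaching at least a set limit at 20 µM in the primary screen, cut at about 59% in these data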;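 note: 0% = DMSO wells with substrate and 100% = DMSO wells lacking glucose-6-phosphate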
G6PDH counter = L. mesenteroides G6PDH inhibitors, counter-screen for G6PDH-coupled screening assays, biochemical, Leuconostoc mesenteroides enzyme; AID 1020, 2008; glucose-6-phosphate dehydrogenase [Leuconostoc mesenteroides]; Purified L. mesenteroides G6PDH, diaphorase/resazurin coupled fluorescence, 45 min; 200,000 compounds, 0.12% hits; inhibition, % at 5 µM
Starred values were filed as active, the others as inactive; . = not tested or not shown. The entries come from a sample that favours hits as a whole. Cut-off read from the data, not from the text of the source, unless noted: active = inhibition above about 50%; inactive = the rest.

SMILES	Diaphorase act	L major viab	DTT redox prof	Diaph inh CS	PfGluPho inh	G6PDH counter
O=C(c1ccccc1)N1CCN(CC2CC=CCC2)CC1 (stereo not given)	1	70.2*	2.5	2.7	-16.1	3.9
COC(=O)c1cccc(NC(=O)CCc2cc(OC)c(OC)c(OC)c2)c1	1	59.1*	.	-0.6	3.3	4.2
CC1CCN(c2ccc(/C=C(\C#N)c3nn(-c4ccccc4)c(N)c3C#N)cc2[N+](=O)[O-])CC1	0.8	95.2*	2.4	17.4	1.6	-14.9
O=C1C(NS(=O)(=O)c2cccs2)=C(N2CCN(c3cccc(C(F)(F)F)c3)CC2)C(=O)c2ccccc21	0.7	61.8*	1.5	25.5	17.3	18.9
COc1ccc(-c2nc3c4ccccc4ccn3c2CN2CCCCC2)cc1	0.7	100.0*	0.8	29.0	32.1	8.4
O=C(C[n+]1ccc2ccccc2c1)c1ccc(NC(=O)c2ccccc2)cc1	1.2	-4.3	-0.5	-18.5	10.2	20.0
COC(=O)c1ccc2c(c1)C(C)(C)C(/C=C/c1ccccc1O)=[N+]2C	0.9	100.6*	-3.2	9.6	14.3	2.6
COC(=O)CCCN1C(=O)c2cccc3cccc(c23)C1=O	.	.	.	.	4.4	.
O=C1CC(SC(=Nc2ccccc2)Nc2ccccc2)C(=O)N1c1cccc(Cl)c1 (stereo not given)	0.8	61.0*	2.7	22.0	25.9	6.3
NC(=O)N/N=C/c1ccc([N+](=O)[O-])o1	.	.	.	.	-3.6	.
CSc1cccc(NS(=O)(=O)c2ccc(F)cc2)c1	0.8	55.5*	3.4	15.7	2.6	6.7
Cc1ccc(S(=O)(=O)N2CCN(C(=O)c3n[nH]c4ccccc34)CC2)cc1	.	.	.	.	-0.3	.
CCCCCC(=O)Nc1nc(C)c(-c2csc(Nc3ccccc3OC)n2)s1	0.7	73.2*	-3.8	33.2	23.9	0.3
O=C(Nc1nnc(-c2ccc(Cl)cc2)o1)C1CCCCC1	.	.	.	.	-1.3	.
CC1=CC(C)(C)N2C(=O)C3(C(C#N)=C(N)OC4=C3C(=O)CC(C)(C)C4)c3cccc1c32 (stereo not given)	0.8	0.2	-1.2	20.2	.	13.7
CCOc1cc(/C=C2/COc3ccccc3C2=O)ccc1OCC(=O)N(C)C	0.9	100.4*	0.1	5.9	-8.1	1.5
CCCCCCCCCCOC(=O)C[N+](C)(C)C/C=C(/C)Cl	0.9	100.2*	0.2	11.5	0.7	2.9
CC(=O)C(C(C)=O)c1c(Cl)c(O)c(O)c2c(C(=O)c3ccccc3)coc12	0.3	-10.7	0.0	67.2*	46.1	6.8
COc1ccc(NC(=O)c2cccs2)cc1NC(=O)c1ccco1	1	52.2*	3.2	1.4	-0.3	0.4
CCN(C(=O)COC(=O)/C=C/c1cccc([N+](=O)[O-])c1)c1c(N)n(Cc2ccccc2)c(=O)[nH]c1=O	.	.	.	.	2.5	.
COc1cccc(CNC(=O)CCc2nc3cc(S(=O)(=O)N4CCOCC4)ccc3n2C)c1	.	.	.	.	-12.6	.
Fc1cc(F)cc(Nc2nc(Cl)nc(NC3CCCC3)n2)c1	.	.	.	.	6.6	.
O=S(=O)(CCc1ccncc1)c1ccc(Cl)cc1	.	.	.	.	6.2	.
CC(=O)NC1CC2CCC(C1)N2Cc1ccc(C)cc1 (stereo not given)	1	89.8*	-2.0	1.3	-1.1	15.5
Cc1cc(N/N=C/c2ccc(Cl)cc2Cl)nc(NCc2ccccc2)n1	1	62.2*	2.4	4.7	22.1	-4.2
SMILES	Diaphorase act	L major viab	DTT redox prof	Diaph inh CS	PfGluPho inh	G6PDH counter
CCOc1cc(CNC)ccc1OCC(=O)NC(C)(C)C	0.9	4.4	0.2	6.3	2.1	-1.1
CCCCNC1=CC(=O)C(=O)c2ccccc21	.	99.7*	0.0	.	50.8	59.5*
COc1cc(C2NCC(c3ccc(Cl)cc3Cl)c3c2[nH]c2ccccc32)cc(OC)c1OC (stereo not given)	0.8	99.3*	0.5	21.2	13.2	4.6
Cc1ccc(N(CC(O)Cn2c3ccccc3c3ccccc32)S(C)(=O)=O)cc1 (stereo not given)	0.7	40.6	0.3	27.6	23.1	3.5
COc1cccc(CNCc2ccc(OC)cc2OC)c1	.	.	.	.	-6.7	.
Cc1c(Cl)cccc1NC(=O)CNc1cccc(S(=O)(=O)N(C)C)c1	0.9	72.4*	2.5	13.7	-1.1	5.1
N#Cc1cc2c(cc1NC(=O)CCn1cnnn1)OCO2	.	.	.	.	14.1	.
CC1CCCCN1S(=O)(=O)c1ccc(C(=O)Nc2nnc(-c3ccccc3Cl)o2)cc1 (stereo not given)	0.8	98.8*	3.6	16.3	-57.3	3.7
CC(=O)NC(NC(=S)Nc1ccc(N=Nc2ccccc2)cc1)C(Cl)(Cl)Cl (stereo not given)	1	63.7*	3.5	2.0	-4.4	6.3
Cn1c(CNc2nc3ccccc3n2CCN2CCCCC2)nc2ccccc21	1	99.4*	0.8	1.3	-6.2	-6.3
CC1CCCN(CCCOc2ccc(Cl)cc2Br)C1 (stereo not given)	1	97.6*	-0.5	4.9	-11.0	1.9
O=C(CSc1nnc(Cc2cccs2)n1-c1ccccc1)NCc1ccc2c(c1)OCO2	0.8	13.2	2.0	17.1	-21.3	-7.0
O=[N+]([O-])c1ccc(N/N=C/c2cccc(O)c2O)cc1	.	.	.	.	53.7	.
Nc1ncnc(Sc2ccc(Cl)cc2)c1[N+](=O)[O-]	0.9	66.6*	0.5	9.5	5.5	4.4
CCOC(=O)c1c(C)oc2c1c(C(c1cccnc1)N1CCCCC1)c(O)c1ccccc12 (stereo not given)	0.7	98.4*	-0.5	30.5	42.6	38.2
COCCCN(C(=S)Nc1cc(C)cc(C)c1)C(C)c1ccncc1 (stereo not given)	1	82.4*	0.1	0.0	-2.3	-9.3
Cc1ccc(NS(=O)(=O)c2cc(C(=O)NCCSc3ccc(C)cc3)ccc2C)cc1	0.8	100.0*	-7.1	21.6	25.3	-0.1
COc1ccccc1-c1cc(C(F)(F)F)nc(S(=O)(=O)CCCC(=O)N2CCOCC2)n1	1	100.5*	4.3	-2.3	-16.3	-4.2
COc1cc(C(=O)O)nc2ccc([N+](=O)[O-])cc12	0.8	0.5	-0.9	22.1	-10.5	3.8
Cc1sc(NC(=O)c2ccco2)nc1-c1ccc2c(c1)CC(C)N2C(=O)C1CC1 (stereo not given)	0.8	86.1*	-1.5	24.0	37.6	-0.2
CCOC(=O)C1=C(c2ccccc2)Nc2ncnn2C1c1ccc(OC)c(OC)c1OC (stereo not given)	0.9	86.2*	0.7	6.3	-12.6	2.2
CN1CCCN(C(=O)c2ccc(Cl)c(S(=O)(=O)N(C)c3ccccc3)c2)CC1	0.9	72.4*	0.1	9.2	8.0	4.6
O=C(CNC(=S)NC(=O)c1ccc(Cl)cc1)c1ccccc1	1	88.4*	.	-2.9	-3.9	1.3
Cc1ccc(S(=O)(=O)N2CCOCC2)cc1NC(=O)COC(=O)Cc1ccccc1	.	.	.	.	14.7	.
O=C1C(=Cc2ccc(Br)o2)C(=O)c2ccccc21	0.4	-3.2	-0.2	64.0*	-4.2	-15.9

Compound activity from PubChem.
